Source: ChEMBL document CHEMBL4270554, “Discovery of the cancer cell selective dual acting anti-cancer agent (Z)-2-(1H-indol-3-yl)-3-(isoquinolin-5-yl)acrylonitrile (A131)” (Eur J Med Chem, 2018)

Experiments:
[1] = Intrinsic clearance in pooled female rat liver microsomes assessed per mg protein at 3 uM preincubated for 5 mins followed by NADPH addition measured after 45 mins by LC-MS/MS method; format: ADME, microsome; settings: read-out: CLH
Procedure, shortened: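 Pooled female or male rat liver microsomes (0.3 mg protein/mL) with substrate at final 3 μM in 0.1 M phosphate pH 7.4. Pre-incubated 5 min at 37 °C, then started with NADPH (final 1 mM). Sampled at 0–45 min in triplicate, quenched with cold acetonitrile plus internal standard. Parent measured by LC-MS/MS. Midazolam as positive control; no-NADPH negative control.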

[2] = test system: hTERT-BJ; assay: Inhibition of mitotic progression in human hTERT-BJ cells transformed with hTert, small t, shRNAs against p53 and pRb and H-RasV12-ER assessed as increase in phosphorylated histone H3 (Ser10) level at 5 uM after 24 hrs by immunoblot analysis relative to control; format: functional
Procedure, shortened: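 Fully transformed BJ fibroblasts (hTert, small t, shRNAs to p53 and pRb, H-RasV12-ER) treated 24 h at 5 μM. Immunoblot protocol as for HeLa. pH3 (Ser10) band intensity expressed as fold of DMSO control; under 2-fold counted as insignificant.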

[3] = test system: BJ; assay: Cell cycle arrest in human BJ cells assessed as accumulation at sub-G1 phase at 5 uM after 48 hrs; format: cell-based
Procedure, shortened: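 Isogenic normal and fully transformed BJ fibroblasts (hTert, small t, shRNAs to p53 and pRb, H-RasV12-ER) exposed to 5 μM for 48 h. Percentage of cells in sub-G1 phase determined as a cell death measure.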

[4] = Antiproliferative activity against human IMR90 cells after 72 hrs by MTT assay; format: cell-based; settings: IMR-90 cells
Procedure, shortened: (§1)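 Cells cultured at 37 °C, 5% CO₂ in medium with 10% FBS and penicillin/streptomycin, used within 12-20 passages. Seeded at 2.5×10^3 cells/well for 24 h, then compound added from DMSO stocks at 200-fold final concentration (final DMSO 0.5% v/v). After 72 h, 0.5 mg/mL MTT for 3 h, formazan dissolved in DMSO, A570 read. IC50 from sigmoidal fit; three independent determinations.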

[5] = Antiproliferative activity against human ARPE19 cells after 72 hrs by MTT assay; format: cell-based; settings: ARPE-19 cells; procedure, shortened: as §1
[6] = Antiproliferative activity against human WI38 cells after 72 hrs by MTT assay; format: cell-based; settings: WI-38 cells; procedure, shortened: as §1
[7] = test system: HGC-27; assay: Antiproliferative activity against human HGC27 cells after 72 hrs by MTT assay; format: functional; settings: HGC-27, 72 h; procedure, shortened: as §1
[8] = Antiproliferative activity against human SNU620 cells after 72 hrs by MTT assay; format: functional; settings: SNU620, 72 h; procedure, shortened: as §1
[9] = Antiproliferative activity against human SGCC-GC38 cells after 72 hrs by MTT assay; format: functional; procedure, shortened: as §1
[10] = test system: SCH; assay: Antiproliferative activity against human SCH cells after 72 hrs by MTT assay; format: functional; procedure, shortened: as §1
[11] = test system: MKN-45; assay: Antiproliferative activity against human MKN45 cells after 72 hrs by MTT assay; format: functional; settings: MKN-45, 72 h; procedure, shortened: as §1
[12] = Antiproliferative activity against human NCC19 cells after 72 hrs by MTT assay; format: functional; procedure, shortened: as §1
[13] = test system: DLD-1; assay: Antiproliferative activity against human DLD1 cells after 72 hrs by MTT assay; format: functional; settings: DLD-1, 72 h; procedure, shortened: as §1
[14] = test system: HT-29; assay: Antiproliferative activity against human HT-29 cells after 72 hrs by MTT assay; format: functional; settings: HT-29, 72 h; procedure, shortened: as §1
[15] = Antiproliferative activity against human HEp-3 cells after 72 hrs by MTT assay; format: functional; procedure, shortened: as §1
[16] = test system: Huh-7; assay: Antiproliferative activity against human HuH7 cells after 72 hrs by MTT assay; format: functional; settings: Huh-7, 72 h; procedure, shortened: as §1
[17] = test system: SNU-449; assay: Antiproliferative activity against human SNU449 cells after 72 hrs by MTT assay; format: functional; settings: SNU-449, 72 h; procedure, shortened: as §1
[18] = test system: MCF7; assay: Antiproliferative activity against human MCF7 cells after 72 hrs by MTT assay; format: functional; settings: MCF7, 72 h; procedure, shortened: as §1
[19] = test system: A549; assay: Antiproliferative activity against human A549 cells after 72 hrs by MTT assay; format: functional; settings: A549, 72 h; procedure, shortened: as §1
[20] = test system: HeLa; assay: Antiproliferative activity against human HeLa cells after 72 hrs by MTT assay; format: functional; procedure, shortened: as §1
[21] = Antiproliferative activity against human AC10 cells at 50 uM after 72 hrs by MTT assay; format: cell-based
[22] = test system: Salmonella typhimurium; assay: Genotoxicity in Salmonella typhimurium TA98 after 48 hrs in presence of S9 fraction by Ames test; format: toxicity, organism-based; settings: salmonella enterica subsp. enterica serovar typhimurium, s9, 48 h
[23] = test system: Salmonella typhimurium; assay: Genotoxicity in Salmonella typhimurium TA100 after 48 hrs in presence of S9 mix by Ames test; format: toxicity, organism-based; settings: salmonella enterica subsp. enterica serovar typhimurium
[24] = Half life in pooled male rat liver microsomes at 3 uM preincubated for 5 mins followed by NADPH addition measured after 45 mins by LC-MS/MS method; format: ADME, microsome
Procedure, shortened: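 Pooled female or male rat liver microsomes (0.3 mg protein/mL) with 3 μM substrate in 0.1 M phosphate buffer pH 7.4, pre-incubated 5 min at 37 °C, started with 1 mM NADPH. Samples at 0-45 min quenched in cold acetonitrile with internal standard, analysed by LC-MS/MS. Triplicates; midazolam positive control, no-NADPH negative control.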

[25] = test system: Mus musculus; assay: Toxicity in BALB/c athymic nu/nu mouse xenografted with human HCT15 cells assessed as effect on body weight at 20 mg/kg, ip bid administered 12 days; format: organism-based; settings: in vivo, 288 h
Procedure, shortened: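 Female BALB/c nu/nu mice aged 5–7 weeks, implanted subcutaneously in the flank with 5×10^6 HCT15 cells. At mean tumour 100–300 mm³, randomised into groups of 6. Given 20 mg/kg ip twice daily for 12 days, vehicle 10% DMSO/50% PEG400 in water pH 5.0.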

[26] = test system: HeLa; assay: Induction of autophagy in human HeLa cells assessed as increase in LC3-2 to LC3-1 ratio at 1.25 uM after 6 hrs by immunoblot analysis relative to control; format: functional
Procedure, shortened: (§2)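 HeLa cells exposed 6 h to test agent (0.625–10 μM series) or chloroquine (1.25–100 μM series) vs DMSO; lysed in 1% Triton buffer (25 mM Tris pH 8.0, 150 mM NaCl, DTT, protease/phosphatase inhibitors), 14% SDS-PAGE, immunoblot with anti-LC3, anti-pH3(Ser10), β-actin loading. LC3-II/LC3-I band intensity ratio expressed relative to DMSO control.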

[27] = test system: HeLa; assay: Induction of autophagy in human HeLa cells assessed as increase in LC3-2 to LC3-1 ratio at 2.5 uM after 6 hrs by immunoblot analysis relative to control; format: functional; procedure, shortened: as §2
[28] = test system: HeLa; assay: Induction of autophagy in human HeLa cells assessed as increase in LC3-2 to LC3-1 ratio at 10 uM after 6 hrs by immunoblot analysis relative to control; format: functional; procedure, shortened: as §2

## N#C/C(=C\c1cccc2cnccc12)c1c[nH]c2ccccc12
[1]
  microsomal CLint at 3 µM: 59 µL/min/mg
[2]
  fold change (FC): 7.3
[3]
  Activity: Non-Toxic
[4]
  GI50 at 72 h: 5.8 µM
[5]
  GI50 at 72 h: > 10 µM
[6]
  GI50 at 72 h: 3.4 µM
[7]
  GI50: 1200 nM
[8]
  GI50: 1000 nM
[9]
  GI50: 1900 nM
[10]
  GI50: 1700 nM
[11]
  GI50: 1000 nM
[12]
  GI50: 4.6 µM
[13]
  GI50: 1200 nM
[14]
  GI50: 900 nM
[15]
  GI50: 3.7 µM
[16]
  GI50: 1200 nM
[17]
  GI50: 2300 nM
[18]
  GI50: 1200 nM
[19]
  GI50: 2000 nM
[20]
  GI50: 1400 nM
[21]
  Activity: 77.6%
[22]
  Activity: Non-Toxic
[23]
  Activity: Non-Toxic
[24]
  half-life at 3 µM: 7.7 min
[25]
  Activity: Non-Toxic
[26]
  fold change (FC): 2.3
[27]
  fold change (FC): 3
[28]
  fold change (FC): 4.3
